For assay [1], the system named is C13. Nature of the assay: Direct cytotoxicity against the selected tumor cell line c13* was determined especially on ovarian adenocarcinoma derived cells; not detected. In kind it is functional, cell-based, Homo sapiens.
Assay [2] is described as follows: Potency ratio was determined against murine macrophages versus FAA (Flavone acetic acid). The assay is classed as functional. An outline of the steps: (§1)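 Ratio of reference IC50 (FAA or DMXAA) to analogue IC50 in the effector-cell coculture assay: mouse peritoneal macrophages or adherent human PBMC pretreated 24 h with drug, then C13* target cells added for 24 h, lysis by MTT. IC50 and ratios by Litchfield–Wilcoxon; three experiments in triplicate.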

The subject of assay [3] is LoVo. Nature of the assay: In vitro cytotoxicity against the selected tumor cell line LoVoR arising from human colon adenocarcinoma was determined; not detected. In kind it is functional, cell-based.
Assay [4] can be described thus: Indirect antitumor effect was measured as cytotoxicity against human monocytes; not detected. In kind it is functional. The method, boiled down: (§2)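 Adherent human PBMC (Ficoll isolation, 2 h adherence, washed) pretreated 24 h with 25, 50, 100 μM in RPMI 1640/5% FCS, triplicate wells. Medium removed, C13* cells (2 × 10^3/well) cocultured 24 h, read by MTT. Three experiments; IC50 by Litchfield–Wilcoxon.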

The species named for assay [5] is Mus musculus. Kind of assay: Indirect antitumor effect was measured as cytotoxicity with murine macrophages pretreated with compounds. In kind it is functional. An outline of the steps:
(§3)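 Resident mouse peritoneal macrophages (heparinised PBS lavage, 2 h adherence) plated at 1 × 10^4 cells/well with a range of drug concentrations, triplicate wells, 24 h. Medium removed, C13* cells (2 × 10^3/well) added, cocultured 24 h. Lysis by MTT; specific cytotoxicity = [OD(macrophages+C13*) − OD(macrophages)]/OD(C13*). Three experiments; IC50 by Litchfield–Wilcoxon.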

Assay [6] deals with 2008. Nature of the assay: Direct cytotoxicity against the selected tumor cell line 2008 was determined especially on ovarian adenocarcinoma derived cells; not detected. In kind it is functional, cell-based, Homo sapiens.
The nature of assay [7]: Potency ratio was determined against LoVoS versus FAA (Flavone acetic acid). The assay is classed as functional. An outline of the steps:
(§4)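 Ratio IC50(FAA)/IC50(analogue) from direct 24 h MTT cytotoxicity on the named line (LoVo S, LoVo R, 2008 or C13*), concentrations up to 500 μM. IC50 values and 95% confidence limits by Litchfield–Wilcoxon method; three experiments in triplicate.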

The subject of assay [8] is LoVo. Nature of the assay: In vitro cytotoxicity against the selected tumor cell line LoVoS arising from human colon adenocarcinoma was determined. In kind it is functional, cell-based.
Assay [9] in a line: Indirect antitumor effect was measured as cytotoxicity with human monocytes pretreated with compounds. The assay is classed as functional. An outline of the steps:
as §2

Assay [10] can be described thus: Potency ratio was determined against macrophages; more potent. The assay is classed as functional. The method, boiled down:
as §1

Assay [11] can be described thus: Potency ratio was determined against human monocytes versus DMXAA (Dimethylxanthenone-4-acetic acid). The assay is classed as functional. The method, boiled down:
as §1

Assay [12] concerns LoVo. Nature of the assay: In vitro cytotoxicity against the selected tumor cell line LoVoS arising from human colon adenocarcinoma was determined; not detected. The assay is classed as functional, cell-based.
Assay [13] deals with C13. Nature of the assay: Direct cytotoxicity against the selected tumor cell line c13* was determined especially on ovarian adenocarcinoma derived cells. The assay is classed as functional, cell-based. The following applies: Homo sapiens.
Assay [14] is described as follows: Potency ratio was determined against C13 cell line versus FAA (Flavone acetic acid); less potent. The assay is classed as functional. The method, boiled down:
as §4

For assay [15], the species on record is Mus musculus. Nature of the assay: Indirect antitumor effect was measured as cytotoxicity against murine macrophages; not detected. In kind it is functional. The method, boiled down: as §3
Assay [16] in a line: Potency ratio was determined against human monocytes versus DMXAA (Dimethylxanthenone-4-acetic acid); less potent. In kind it is functional. An outline of the steps: as §1
The subject of assay [17] is LoVo. Kind of assay: In vitro cytotoxicity against the selected tumor cell line LoVoR arising from human colon adenocarcinoma was determined. The assay is classed as functional, cell-based.
Assay [18] is described as follows: Potency ratio was determined against LoVoR versus FAA (Flavone acetic acid); less potent. In kind it is functional. The method, boiled down: as §4
The nature of assay [19]: Potency ratio was determined against LoVoR versus FAA (Flavone acetic acid). In kind it is functional. The method, boiled down: as §4
The nature of assay [20]: Potency ratio was determined against human monocytes versus DMXAA (Dimethylxanthenone-4-acetic acid); more potent. In kind it is functional. The method, boiled down:
as §1

The nature of assay [21]: Potency ratio was determined against C13 cell line versus FAA (Flavone acetic acid). The assay is classed as functional. The method, boiled down: as §4
In assay [22] the test system is 2008. Kind of assay: Direct cytotoxicity against the selected tumor cell line 2008 was determined especially on ovarian adenocarcinoma derived cells. The following applies: Homo sapiens. In kind it is functional, cell-based.
The nature of assay [23]: Potency ratio was determined against 2008 cell line versus FAA (Flavone acetic acid). The assay is classed as functional. The method, boiled down:
as §4

Assay [24] concerns LoVo. Nature of the assay: In vitro cytotoxicity against the selected tumor cell line LoVoR arising from human colon adenocarcinoma was determined.
Assay [25] can be described thus: Potency ratio was determined against 2008 cell line versus FAA (Flavone acetic acid); less potent. In kind it is functional. The method, boiled down:
as §4

The nature of assay [26]: Potency ratio was determined against macrophages. The assay is classed as functional. An outline of the steps: as §1
In assay [27] the test system is C13. Nature of the assay: cDirect cytotoxicity against the selected tumor cell line c13* was determined especially on ovarian adenocarcinoma derived cells. The assay is classed as functional, cell-based. The following applies: Homo sapiens.
The nature of assay [28]: cPotency ratio was determined against macrophages; more potent. The assay is classed as functional. An outline of the steps:
as §1

IC50 and Potency ratio data for 16 compounds are collected here from ChEMBL document CHEMBL1145051, “Synthesis and biological evaluation of 3-alkoxy analogues of flavone-8-acetic acid” (J Med Chem, 2003).

Structures are written as SMILES.

As to `CCOc1c(-c2ccccc2)oc2c(CC(=O)O)cccc2c1=O`, the IC50 result is “not detected” in the assay with C13 [1]; “not detected” in the assay on LoVo [3]; “not detected” in [4]; 431 µM in the assay filed under Mus musculus [5]; “not detected” in the assay on 2008 [6]; 611 µM with LoVo [8]. Further, the Potency ratio was 0.7 in assay [2] and 0.9 in assay [7].
For the compound `COc1c(-c2ccccc2C)oc2c(CC(=O)O)cccc2c1=O`, the 50% inhibitory concentration (IC50) was 127 µM in [9]; 248 µM in the assay filed under Mus musculus [5]; “not detected” in the assay with LoVo [12]; 524 µM with C13 [13]; “not detected” with 2008 [6]. Also, the Potency ratio in assay [2] turned out to be 1.1; in assay [10], 1.9; in assay [11], 1; in assay [14] it was 0.4.
For `COc1c(-c2ccc(F)cc2)oc2c(CC(=O)O)cccc2c1=O`, the IC50 result in the assay listed under Mus musculus [15] is “not detected”; in [9] it was 436 µM; with C13 [1], “not detected”; in the assay on LoVo [3] it was “not detected”; in the assay on LoVo [12], “not detected”; in the assay on 2008 [6], “not detected”. The Potency ratio in assay [16] is given as 0.3.
Regarding `COc1c(-c2ccccc2)oc2c(CC(=O)O)cccc2c1=O`, the IC50 with LoVo [17] is 627 µM; in the assay with C13 [13], 757 µM; in the assay with 2008 [6], “not detected”; in the assay with LoVo [8] it was 719 µM. Further, the Potency ratio in assay [18] is 0.6; in assay [7] it was 0.8; in [14], 0.3.
In the case of `COc1c(-c2cccc(C(F)(F)F)c2)oc2c(CC(=O)O)cccc2c1=O`, the IC50 result is “not detected” in the assay filed under Mus musculus [15]; 18.3 µM in assay [9]; “not detected” in the assay with C13 [1]; 532 µM with LoVo [17]; “not detected” with LoVo [12]; “not detected” with 2008 [6]. Further, the Potency ratio in assay [19] amounted to 0.7; in assay [20], 7.3.
Regarding `O=C(O)Cc1cccc2c(=O)cc(-c3ccccc3)oc12` [MITOFLAXONE], the Potency ratio in assay [2] was 1; in assay [21] it was 1; in [19], 0.6; in [7], 1; in assay [23], 1. For the same compound, the half-inhibitory concentration (IC50) with LoVo [17] was 378 µM; in assay [4], “not detected”; in the assay listed under Mus musculus [5], 285 µM; in the assay on C13 [13], 233 µM; in the assay with 2008 [22] it was 421 µM; in the assay on LoVo [8], 564 µM.
`COc1c(-c2ccccc2Cl)oc2c(CC(=O)O)cccc2c1=O`: the IC50 entry in the assay on C13 [1] is “not detected”; with LoVo [17], 780 µM; in assay [4] it was “not detected”; in the assay listed under Mus musculus [5] it was 284 µM; with 2008 [6] it was “not detected”; with LoVo [8] it was 605 µM. The Potency ratio was determined as 1 in assay [2], 0.5 in assay [18] and 0.9 in assay [7].
Turning to `COc1cccc(-c2oc3c(CC(=O)O)cccc3c(=O)c2OC)c1`, the IC50 result was “not detected” in the assay with C13 [1]; 514 µM in the assay with LoVo [17]; “not detected” in assay [4]; 182 µM in the assay listed under Mus musculus [5]; “not detected” in the assay on 2008 [6]; 829 µM with LoVo [8]. In addition, the Potency ratio in assay [2] came to 1.6; in assay [18] it was 0.7; in [7], 0.7.
Take `COc1c(-c2ccc(C)cc2)oc2c(CC(=O)O)cccc2c1=O`: the Potency ratio in [2] came out at 1.7; in assay [19], 0.7; in assay [7], 0.9; in assay [14], 0.3. The IC50 is 570 µM in the assay on LoVo [17]; “not detected” in assay [4]; 164 µM in the assay filed under Mus musculus [5]; 806 µM in the assay on C13 [13]; “not detected” in the assay on 2008 [6]; 632 µM with LoVo [8].
As for `COc1c(-c2cccc(Cl)c2)oc2c(CC(=O)O)cccc2c1=O`, the IC50 in assay [9] was 36.8 µM; in the assay with C13 [1] it was “not detected”; with LoVo [3], “not detected”; in the assay filed under Mus musculus [5], 239 µM; in the assay on 2008 [6], “not detected”; in the assay on LoVo [8] it was 534 µM. Also, the Potency ratio in assay [2] was found to be 1.2; in assay [10] it was 6.5; in assay [7], 1; in [20], 3.7.
Consider `COc1c(-c2cccc(C)c2)oc2c(CC(=O)O)cccc2c1=O`, for which the IC50 was 113 µM in [9]; “not detected” in the assay on C13 [1]; 648 µM in the assay on LoVo [17]; 234 µM in the assay filed under Mus musculus [5]; “not detected” with 2008 [6]; 697 µM in the assay with LoVo [8]. Besides, the Potency ratio in assay [2] was found to be 1.2; in [10], 2.1; in assay [11], 1.2; in [18] it was 0.6; in assay [7] it was 0.8.
Consider `CC(C)Oc1c(-c2ccccc2)oc2c(CC(=O)O)cccc2c1=O`, for which the concentration for half-maximal inhibition (IC50) result in the assay on C13 [1] is “not detected”; with LoVo [17], 407 µM; in assay [4], “not detected”; in the assay filed under Mus musculus [5] it was 225 µM; with 2008 [6], “not detected”; in the assay on LoVo [8] it was 815 µM. For the same compound, the Potency ratio is 1.3 in assay [2], 0.9 in assay [19] and 0.7 in assay [7].
As for `COc1ccccc1-c1oc2c(CC(=O)O)cccc2c(=O)c1OC`, the IC50 result is “not detected” in the assay listed under Mus musculus [15]; 193 µM in assay [9]; “not detected” in the assay on C13 [1]; 794 µM with LoVo [24]; “not detected” with 2008 [6]; 980 µM with LoVo [8]. The Potency ratio in [11] is 0.7; in assay [18] it was 0.5; in assay [7], 0.6.
On to `COc1c(-c2cccs2)oc2c(CC(=O)O)cccc2c1=O`, for which the IC50 result was “not detected” in the assay filed under Mus musculus [15]; 213 µM in assay [9]; “not detected” with C13 [1]; “not detected” in the assay with LoVo [3]; “not detected” in the assay on LoVo [12]; “not detected” in the assay on 2008 [6]. The Potency ratio in assay [16] came out at 0.6.
Turning to `COc1ccc(-c2oc3c(CC(=O)O)cccc3c(=O)c2OC)cc1`, the Potency ratio in [25] worked out at 0.7; in assay [2], 1.2; in assay [26], 1.3; in assay [11], 0.7; in assay [18] it was 0.7; in assay [7], 0.9. The Potency ratio in assay [14] was found to be 0.4. Besides, the half-maximal inhibitory concentration (IC50) in assay [9] was determined as 181 µM; in the assay on LoVo [17], 556 µM; in the assay listed under Mus musculus [5], 238 µM; in the assay on 2008 [22] it was 625 µM; in the assay on C13 [27], 548 µM; in the assay on LoVo [8] it was 601 µM.
On to `COc1c(-c2ccc(Cl)cc2)oc2c(CC(=O)O)cccc2c1=O`, for which the half-inhibitory concentration (IC50) in [9] is 105 µM; with LoVo [3], “not detected”; in the assay filed under Mus musculus [5] it was 293 µM; in the assay on LoVo [12] it was “not detected”; in the assay on C13 [13], 350 µM; in the assay with 2008 [6] it was “not detected”. Moreover, the Potency ratio was determined as 0.9 in [2], 1.3 in [11], 2.8 in [28] and 0.7 in assay [14].

What is called IC50 is the concentration needed to halve the response being measured.
